{
  "source": "ChEMBL document CHEMBL4004831",
  "about": "“Naphthalene diimide-polyamine hybrids as antiproliferative agents: Focus on the architecture of the polyamine chains” (Eur J Med Chem, 2017)",
  "key": {"Homo sapiens": {"species": "Homo sapiens", "experiment": "Stabilization of 5'Dabcyl/3'FAM labeled human telomeric sequence G-quadruplex DNA assessed as increase in melting temperature at 2.5 uM pretreated for 5 mins at 30 degreeC followed by 5 mins incubation at 95 degreeC by fluorescence assay", "method_in_brief": "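FRET melting in LiP buffer (10 mM LiOH, 50 mM KCl, pH 7.0 with H3PO4), ex 488 nm, em 520 nm. Samples were held 5 min at 30 °C, heated at 1 °C/min to 95 °C, held 5 min, then re-annealed. Tm came from first derivatives; ΔTm = shift with ligand at 2.5; at least three runs.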"}, "MCF7": {"system": "MCF7", "experiment": "Growth inhibition of human MCF7 cells incubated for 48 hrs by sulforhodamine B assay", "format": "functional", "conditions": "MCF7, 48 h"}, "HOP-92": {"system": "HOP-92", "experiment": "Growth inhibition of human HOP92 cells incubated for 48 hrs by sulforhodamine B assay", "format": "functional", "conditions": "HOP-92, 48 h"}, "[1]": {"molecular_target": "T1, DNA topoisomerase 2-alpha (Homo sapiens, UniProt P11388)", "T1 sequence (P11388 whole entry)": "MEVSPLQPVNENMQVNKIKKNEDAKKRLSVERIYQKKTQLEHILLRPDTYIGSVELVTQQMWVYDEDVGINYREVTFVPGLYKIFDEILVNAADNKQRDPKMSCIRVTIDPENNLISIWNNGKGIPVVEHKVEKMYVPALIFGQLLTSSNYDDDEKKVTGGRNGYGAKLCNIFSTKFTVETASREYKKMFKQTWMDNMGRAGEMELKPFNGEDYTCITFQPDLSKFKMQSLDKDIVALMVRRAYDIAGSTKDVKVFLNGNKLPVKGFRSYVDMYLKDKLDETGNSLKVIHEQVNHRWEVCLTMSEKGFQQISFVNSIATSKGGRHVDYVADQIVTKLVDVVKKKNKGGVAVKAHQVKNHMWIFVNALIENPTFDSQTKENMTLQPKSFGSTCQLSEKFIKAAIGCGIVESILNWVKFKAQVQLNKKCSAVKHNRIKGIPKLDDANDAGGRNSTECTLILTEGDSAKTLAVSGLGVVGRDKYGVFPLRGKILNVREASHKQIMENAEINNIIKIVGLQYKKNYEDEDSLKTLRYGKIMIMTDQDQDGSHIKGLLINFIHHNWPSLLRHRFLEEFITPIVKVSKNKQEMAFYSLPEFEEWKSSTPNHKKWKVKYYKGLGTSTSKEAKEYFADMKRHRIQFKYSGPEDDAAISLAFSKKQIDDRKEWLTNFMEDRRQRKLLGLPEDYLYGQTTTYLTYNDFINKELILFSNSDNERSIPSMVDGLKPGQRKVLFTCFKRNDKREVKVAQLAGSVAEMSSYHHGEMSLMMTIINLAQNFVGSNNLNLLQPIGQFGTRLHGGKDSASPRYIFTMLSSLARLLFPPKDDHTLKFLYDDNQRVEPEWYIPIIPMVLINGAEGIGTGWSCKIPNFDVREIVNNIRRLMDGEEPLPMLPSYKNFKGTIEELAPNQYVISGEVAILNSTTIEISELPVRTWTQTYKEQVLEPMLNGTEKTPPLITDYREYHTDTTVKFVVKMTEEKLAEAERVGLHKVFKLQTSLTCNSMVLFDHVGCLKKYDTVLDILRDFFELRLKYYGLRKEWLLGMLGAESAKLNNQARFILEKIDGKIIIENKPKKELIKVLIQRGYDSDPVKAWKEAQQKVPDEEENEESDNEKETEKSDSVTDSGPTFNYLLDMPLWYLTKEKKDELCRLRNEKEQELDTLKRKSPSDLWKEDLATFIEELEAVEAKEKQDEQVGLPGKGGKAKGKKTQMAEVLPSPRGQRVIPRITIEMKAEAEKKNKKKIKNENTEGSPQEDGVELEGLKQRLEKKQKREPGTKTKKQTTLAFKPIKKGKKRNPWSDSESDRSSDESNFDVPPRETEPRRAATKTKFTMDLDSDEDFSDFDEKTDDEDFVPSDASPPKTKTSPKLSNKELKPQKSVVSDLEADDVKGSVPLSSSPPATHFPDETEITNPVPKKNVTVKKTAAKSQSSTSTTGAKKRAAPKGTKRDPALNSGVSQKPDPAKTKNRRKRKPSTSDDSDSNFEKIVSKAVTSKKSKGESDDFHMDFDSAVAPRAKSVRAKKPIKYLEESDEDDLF", "experiment": "Poison activity at human topoisomerase-2alpha assessed as stabilization of DNA-enzyme cleavage complex at 0.5 to 100 uM using supercoiled pBR322 DNA as substrate after 1 hr by ethidium bromide staining based agarose gel electrophoresis", "method_in_brief": "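Cleavage-complex test: supercoiled pBR322 was exposed to compound (0.5–100) with 5 U human topoisomerase IIα for 1 h at 37 °C. Products were run on 1% agarose in TAE with 0.1% SDS (4.9 V/cm, 90 min) and stained with ethidium bromide, with nicked and linearized pBR322 as markers.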"}, "Jurkat [2]": {"system": "Jurkat", "experiment": "Induction of apoptosis in human Jurkat T cells at 6.4 uM after 24 hrs by annexin V-phycoerythrin/7-AAD staining based flow cytometry (reference value: 5.8 to 6.6%)", "format": "functional"}, "[3]": {"molecular_target": "T1, DNA topoisomerase 2-alpha", "experiment": "Inhibition of human topoisomerase-2alpha-mediated relaxation of supercoiled pBR322 DNA after 1 hr by ethidium bromide staining based agarose gel electrophoresis", "method_in_brief": "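Supercoiled pBR322 was incubated with compound (0.5–100) and 1 U human topoisomerase IIα in enzyme buffer for 1 h at 37 °C. Reactions were stopped with Tris/EDTA/NaCl loading buffer (pH 8.0) and run on 1% agarose in TAE with 0.1% SDS (4.9 V/cm, 90 min), then stained with ethidium bromide. IC50 is the concentration reducing relaxation activity by 50%.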"}, "Escherichia coli": {"system": "Escherichia coli", "experiment": "Binding affinity to Escherichia coli supercoiled pBR322 DNA assessed as DNA intercalation up to 100 uM by agarose gel electrophoresis", "method_in_brief": "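Supercoiled pBR322 mixed with ligand (0–100 µM) in 10 mM Tris, 50 mM KCl with no enzyme, then run on agarose gel. Shift in electrophoretic mobility was read as intercalation/binding.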"}, "Jurkat [4]": {"system": "Jurkat", "experiment": "Cell cycle arrest in human Jurkat T cells assessed as accumulation at G2/M phase at 3.2 uM after 24 hrs by propidium iodide staining based flow cytometry (reference value: 17.1 to 20.8%)", "format": "functional"}, "UACC-257": {"system": "UACC-257", "experiment": "Growth inhibition of human UACC257 cells incubated for 48 hrs by sulforhodamine B assay", "format": "functional", "conditions": "UACC-257, 48 h"}, "U-251": {"system": "U-251", "experiment": "Growth inhibition of human U251 cells incubated for 48 hrs by sulforhodamine B assay", "format": "functional", "conditions": "U-251, 48 h"}, "Jurkat [5]": {"system": "Jurkat", "experiment": "Induction of apoptosis in human Jurkat T cells at 3.2 uM after 24 hrs by annexin V-phycoerythrin/7-AAD staining based flow cytometry (reference value: 5.8 to 6.6%)", "format": "functional"}, "OVCAR-8": {"system": "OVCAR-8", "experiment": "Growth inhibition of human OVCAR8 cells incubated for 48 hrs by sulforhodamine B assay", "format": "functional", "conditions": "OVCAR-8, 48 h"}, "T47D": {"system": "T47D", "experiment": "Growth inhibition of human T47D cells incubated for 48 hrs by sulforhodamine B assay", "format": "functional"}, "MOLT-4": {"system": "MOLT-4", "experiment": "Growth inhibition of human MOLT4 cells incubated for 48 hrs by sulforhodamine B assay", "format": "functional", "conditions": "MOLT-4, 48 h"}, "A498": {"system": "A498", "experiment": "Growth inhibition of human A498 cells incubated for 48 hrs by sulforhodamine B assay", "format": "functional", "conditions": "A498, 48 h"}, "Jurkat [6]": {"system": "Jurkat", "experiment": "Induction of apoptosis in human Jurkat T cells assessed as caspase3 activation at 1.6 uM after 24 hrs by colorimetric assay relative to control", "format": "functional", "method_in_brief": "(§1)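 Jurkat cells were treated 24 h (0–6.4), and 3×10^6 cells were washed in PBS and lysed 10 min on ice. Cleared lysate was incubated 2 h at 37 °C in the dark with 10 mM DTT buffer and DEVD-pNA substrate. Absorbance at 405 nm was read against a no-substrate blank and expressed as fold over untreated cells. Valinomycin for 1 h was the positive control; three experiments.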"}, "Jurkat [7]": {"system": "Jurkat", "experiment": "Induction of apoptosis in human Jurkat T cells assessed as PARP cleavage at 3.2 uM after 24 hrs by flow cytometry (reference value: 4.8%)", "format": "functional"}, "RXF 393": {"system": "RXF 393", "experiment": "Growth inhibition of human RXF393 cells incubated for 48 hrs by sulforhodamine B assay", "format": "functional", "conditions": "RXF 393, 48 h"}, "SF-539": {"system": "SF-539", "experiment": "Growth inhibition of human SF539 cells incubated for 48 hrs by sulforhodamine B assay", "format": "functional", "conditions": "SF-539, 48 h"}, "Jurkat [8]": {"system": "Jurkat", "experiment": "Induction of apoptosis in human Jurkat T cells assessed as caspase3 activation at 6.4 uM after 24 hrs by colorimetric assay relative to control", "format": "functional", "method_in_brief": "as §1"}, "Jurkat [9]": {"system": "Jurkat", "experiment": "Cell cycle arrest in human Jurkat T cells assessed as accumulation at G0/G1 phase at 3.2 uM after 24 hrs by propidium iodide staining based flow cytometry (reference value: 62.7 to 68.6%)", "format": "functional"}, "DU-145": {"system": "DU-145", "experiment": "Growth inhibition of human DU145 cells incubated for 48 hrs by sulforhodamine B assay", "format": "functional", "conditions": "DU-145, 48 h"}, "[10]": {"molecular_target": "Telomerase reverse transcriptase (Homo sapiens) (UniProt O14746)", "sequence (O14746 whole entry)": "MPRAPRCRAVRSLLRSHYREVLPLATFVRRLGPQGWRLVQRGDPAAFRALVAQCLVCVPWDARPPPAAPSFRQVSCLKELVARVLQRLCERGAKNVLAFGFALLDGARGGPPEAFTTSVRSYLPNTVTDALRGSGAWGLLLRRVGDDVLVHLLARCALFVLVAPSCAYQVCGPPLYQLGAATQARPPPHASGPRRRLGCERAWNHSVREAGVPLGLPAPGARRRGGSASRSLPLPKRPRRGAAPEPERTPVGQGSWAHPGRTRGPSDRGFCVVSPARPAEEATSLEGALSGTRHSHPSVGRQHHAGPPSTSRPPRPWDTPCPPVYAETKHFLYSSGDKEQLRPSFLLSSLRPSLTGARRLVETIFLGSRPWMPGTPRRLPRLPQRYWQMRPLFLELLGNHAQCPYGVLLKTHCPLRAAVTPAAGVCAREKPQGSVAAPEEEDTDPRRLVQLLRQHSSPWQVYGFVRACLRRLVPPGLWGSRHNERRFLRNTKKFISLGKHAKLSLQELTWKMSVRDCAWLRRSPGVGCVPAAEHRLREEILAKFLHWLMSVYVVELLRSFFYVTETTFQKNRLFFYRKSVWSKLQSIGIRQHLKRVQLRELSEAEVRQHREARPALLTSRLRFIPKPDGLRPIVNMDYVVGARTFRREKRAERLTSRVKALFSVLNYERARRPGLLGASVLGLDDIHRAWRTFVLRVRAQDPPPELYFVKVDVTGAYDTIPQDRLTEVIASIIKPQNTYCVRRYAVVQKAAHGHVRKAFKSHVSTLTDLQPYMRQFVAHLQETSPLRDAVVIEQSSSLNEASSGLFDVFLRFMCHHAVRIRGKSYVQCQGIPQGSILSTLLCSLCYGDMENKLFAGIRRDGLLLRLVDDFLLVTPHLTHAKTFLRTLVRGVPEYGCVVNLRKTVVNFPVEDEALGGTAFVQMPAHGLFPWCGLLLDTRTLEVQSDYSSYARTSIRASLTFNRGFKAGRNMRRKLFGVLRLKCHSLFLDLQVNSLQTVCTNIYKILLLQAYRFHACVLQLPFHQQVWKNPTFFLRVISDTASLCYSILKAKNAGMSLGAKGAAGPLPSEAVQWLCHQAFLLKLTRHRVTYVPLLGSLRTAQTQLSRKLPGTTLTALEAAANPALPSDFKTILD", "experiment": "Inhibition of telomerase activity in human HeLa cells using 5'AATCCGTCGAGCAGAGTT3' as substrate after 30 mins by Sybr green1 staining based TRAP-PCR method", "format": "cell-based"}, "NCI-H23": {"system": "NCI-H23", "experiment": "Growth inhibition of human NCI-H23 cells incubated for 48 hrs by sulforhodamine B assay", "format": "functional", "conditions": "NCI-H23, 48 h"}, "HCC 2998": {"system": "HCC 2998", "experiment": "Growth inhibition of human HCC2998 cells incubated for 48 hrs by sulforhodamine B assay", "format": "functional", "conditions": "HCC 2998, 48 h"}, "SF-295": {"system": "SF-295", "experiment": "Growth inhibition of human SF295 cells incubated for 48 hrs by sulforhodamine B assay", "format": "functional", "conditions": "SF-295, 48 h"}, "COLO 205": {"system": "COLO 205", "experiment": "Growth inhibition of human COLO205 cells incubated for 48 hrs by sulforhodamine B assay", "format": "functional", "conditions": "COLO 205, 48 h"}, "Thermus aquaticus": {"system": "Thermus aquaticus", "experiment": "Inhibition of Thermus aquaticus DNA polymerase-mediated amplification of fragment of pBR322 by PCR", "method_in_brief": "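PCR amplification of a pBR322 fragment by Taq polymerase with increasing compound (0.25–40) for 25 cycles: 94 °C, 58 °C and 72 °C, 30 s each. Products were run on 2% agarose in 0.5X TBE (4.2 V/cm, 1.5 h) and stained with ethidium bromide. IC50 is the concentration halving activity; MIC is the lowest concentration that suppresses activity.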"}},
  "note": "Active and inactive are the calls of the source. The calls are words filed in the database; no cut-off is given here.",
  "data": [
    {"compound": "COc1ccccc1CNCCCN1C(=O)c2ccc3c4c(ccc(c24)C1=O)C(=O)N(CCCNCCCCN)C3=O", "values": [
      {"measurement": "ΔTm", "setting": "Homo sapiens", "value": 29, "unit": "°C"},
      {"measurement": "GI50", "setting": "MCF7", "value": 185, "unit": "nM"},
      {"measurement": "GI50", "setting": "HOP-92", "value": 273, "unit": "nM"},
      {"measurement": "Activity", "setting": "[1]", "value": "inactive"},
      {"measurement": "Activity", "setting": "Jurkat [2]", "value": 22.2, "unit": "%"},
      {"measurement": "IC50", "setting": "[3]", "value": 8100, "unit": "nM"},
      {"measurement": "Activity", "setting": "Escherichia coli", "value": "Active"},
      {"measurement": "Activity", "setting": "Jurkat [4]", "value": 20.8, "unit": "%"},
      {"measurement": "GI50", "setting": "UACC-257", "value": 163, "unit": "nM"},
      {"measurement": "GI50", "setting": "U-251", "value": 173, "unit": "nM"},
      {"measurement": "Activity", "setting": "Jurkat [5]", "value": 17.9, "unit": "%"},
      {"measurement": "GI50", "setting": "OVCAR-8", "value": 231, "unit": "nM"},
      {"measurement": "GI50", "setting": "T47D", "value": 215, "unit": "nM"},
      {"measurement": "GI50", "setting": "MOLT-4", "value": 302, "unit": "nM"},
      {"measurement": "GI50", "setting": "A498", "value": 619, "unit": "nM"},
      {"measurement": "fold change (FC)", "setting": "Jurkat [6]", "value": 2.6},
      {"measurement": "Activity", "setting": "Jurkat [7]", "value": 16.6, "unit": "%"},
      {"measurement": "GI50", "setting": "RXF 393", "value": 582, "unit": "nM"},
      {"measurement": "GI50", "setting": "SF-539", "value": 280, "unit": "nM"},
      {"measurement": "fold change (FC)", "setting": "Jurkat [8]", "value": 5.6},
      {"measurement": "Activity", "setting": "Jurkat [9]", "value": 59.7, "unit": "%"},
      {"measurement": "GI50", "setting": "DU-145", "value": 853, "unit": "nM"},
      {"measurement": "inhibition", "setting": "[10]", "value": "inactive"},
      {"measurement": "GI50", "setting": "NCI-H23", "value": 193, "unit": "nM"},
      {"measurement": "GI50", "setting": "HCC 2998", "value": 149, "unit": "nM"},
      {"measurement": "GI50", "setting": "SF-295", "value": 448, "unit": "nM"},
      {"measurement": "GI50", "setting": "COLO 205", "value": 110, "unit": "nM"},
      {"measurement": "MIC", "setting": "Thermus aquaticus", "value": 0.5, "unit": "µM"}
    ]}
  ]
}
